The record followed here is ChEMBL document CHEMBL3272179, “Synthetic metabolites of neurohypophyseal hormones. (Des-9-glycinamide)oxytocin and (des-9-glycinamide, des-8-leucine)oxytocin” (1976).

The structures appear in SMILES notation. The source made the active and inactive calls. The calls are words filed in the database; no cut-off is given here. Positions of bridges follow the written chain, without caps; N, C: chain ends. Residues, ends and D or L forms follow the SMILES beside them.

Experiment [1] can be described thus: Oxytocic activity in uterine horns of rat […]. Format: functional. The essentials: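 Six isolated uterine horns from three rats in natural estrus, with estrus confirmed by vaginal smear on the assay morning. Holton method as modified by Munsick, in Mg2+-free van Dyke-Hastings bathing solution. Four-point design or matches against USP Posterior Pituitary Reference Standard.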

In experiment [2] the test system is Rattus norvegicus. As to the kind of experiment: Pressor activity in atropinized and urethane-anesthetized rat at 1 mg. Format: functional, organism-based. The method, boiled down: (§1)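 Minimum of five atropinized, urethane-anesthetized male rats, following U.S. Pharmacopeia procedures. Tested for agonist and antagonist activity at single doses up to 1 mg. USP Posterior Pituitary Reference Standard used as reference.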

For experiment [3], the system named is Gallus gallus. As to the kind of experiment: Vasodepressor activity in conscious chicken. In kind it is functional. The essentials:
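Conscious chickens, minimum three, procedure of Coon. Tested for agonist activity at up to 1 mg analog per injection. Four-point design or matches against USP Posterior Pituitary Reference Standard.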

The test system of experiment [4] is Rattus norvegicus. As to the kind of experiment: Antidiuretic activity in inactin- and ethanol-anesthetized, hydrated Sprague-Dawley rat assessed as maximal depression of rate of urine flow. In kind it is functional. The method, boiled down:
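Six male Sprague-Dawley rats, anesthetized with Inactin and ethanol and hydrated. Method of Jeffers et al. as modified by Sawyer. The effective response was the maximal depression of urine flow rate. Four-point design or matches against USP Posterior Pituitary Reference Standard.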

Experiment [5] deals with Anura. As to the kind of experiment: Hydroosmotic activity in toad urinary bladder assessed as water transport. In kind it is functional. The method, boiled down:
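Water transport across toad urinary bladder measured by Bentley's method as modified by Eggena et al. At least five animals. Four-point design or matches against USP Posterior Pituitary Reference Standard.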

Experiment [6] has as its system Gallus gallus. As to the kind of experiment: Inhibition of oxytocin-induced vasodepressor activity in conscious chicken. Format: functional, organism-based. The method, boiled down: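 Analog and oxytocin injected simultaneously into conscious chickens (minimum three), procedure of Coon. Oxytocin held at 5×10^-11 mol while analog dose was raised stepwise to 5×10^-4 mol. Read-out was inhibition of the oxytocin vasodepressor response.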

In experiment [7] the test system is Rattus norvegicus. Put plainly: Pressor activity in atropinized and urethane-anesthetized rat. Format: functional. The essentials:
as §1

On to `CC[C@H](C)[C@@H]1NC(=O)[C@H](Cc2ccc(O)cc2)NC(=O)[C@@H](N)CSSC[C@@H](C(=O)N2CCC[C@H]2C(=O)O)NC(=O)[C@H](CC(N)=O)NC(=O)[C@H](CCC(N)=O)NC1=O` (H-CYIQNCP-OH; disulfide 1-6), for which the results for the Activity in experiment [1], in experiment [3] and in experiment [4] were 2.7 U/mg, 0.1 U/mg and 0.06 U/mg, respectively. Also, in experiment [2], the result was inactive.
As for `CC[C@H](C)[C@@H]1NC(=O)[C@H](Cc2ccc(O)cc2)NC(=O)[C@@H](N)CSSC[C@@H](C(=O)N2CCC[C@H]2C(=O)N[C@@H](CC(C)C)C(=O)O)NC(=O)[C@H](CC(N)=O)NC(=O)[C@H](CCC(N)=O)NC1=O` (H-CYIQNCPL-OH; disulfide 1-6), the Activity in experiment [1] turned out to be 2.4 U/mg; in experiment [5], 4 ×10⁻⁹ M; in experiment [4] it was 0.08 U/mg. Further, in experiment [2], the outcome was inactive. For the same compound, the inhibition entry in experiment [6] is “Active”.
`CC[C@H](C)[C@@H]1NC(=O)[C@H](Cc2ccc(O)cc2)NC(=O)[C@@H](N)CSSC[C@@H](C(=O)N2CCC[C@H]2C(=O)N[C@@H](CC(C)C)C(=O)NCC(N)=O)NC(=O)[C@H](CC(N)=O)NC(=O)[C@H](CCC(N)=O)NC1=O` [OXYTOCIN]: the Activity in experiment [1] was 546 U/mg; in experiment [5] it was 2.3 ×10⁻⁹ M; in experiment [3], 507 U/mg; in experiment [4], 2.1 U/mg; in experiment [7], 3.1 U/mg.
